The record followed here is ChEMBL document CHEMBL1781963, “Discovery of novel hepatoselective HMG-CoA reductase inhibitors for treating hypercholesterolemia: a bench-to-bedside case study on tissue selective drug distribution” (Bioorg Med Chem Lett, 2011).

For data set [1], the system named is L6. The data set can be described thus: Selectivity ratio of IC50 for cholesterol synthesis in rat L6 cells to IC50 for cholesterol synthesis in rat hepatocytes.
The test system of data set [2] is Syrian golden hamster. The data set can be described thus: Inhibition of cholesterol synthesis in golden syrian hamster assessed as reduction of [14C]-cholesterol level at 10 mg/kg, po followed by 3 hrs after treated with 80 uCi, ip of [14C]-sodium acetate measured after 5 hrs by liquid scintillation counting relative to control. The following applies: Mesocricetus auratus. It counts as functional. Put shortly: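 Separate hamster groups dosed po at 10 mg/kg at t = 0 h. 14C sodium acetate ip at t = 3 h, blood 14C cholesterol at t = 5 h. Percent change vs untreated controls, n = 8/group.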

Data set [3] in a line: Lipophilicity, log D of the compound at pH 7.4 by shake flask method. Format: physicochemical. The following applies: buffer. The gist of the method: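 Log D at pH 7.4 by shake flask.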
Data set [4] deals with Syrian golden hamster. Description: Inhibition of cholesterol synthesis in golden syrian hamster assessed as reduction of [14C]-cholesterol level at 10 mg/kg, po followed by 2 hrs after treated with 80 uCi, ip of [14C]-sodium acetate measured after 4 hrs by liquid scintillation counting relative to control. Format: functional. The settings on record: Mesocricetus auratus. The gist of the method: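 Hamsters dosed po at 10 mg/kg at t = 0 h. Intraperitoneal 14C sodium acetate at t = 2 h, blood drawn at t = 4 h for 14C cholesterol. Percent inhibition vs untreated controls, n = 8/group.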

Data set [5] concerns L6. Description: Inhibition of cholesterol synthesis in rat L6 cells assessed as reduction of [14C]-cholesterol level using [14C]-acetic acid preincubated for 3 hrs before addition of [14C]-acetic acid by scintillation counting. It counts as functional, cell-based. Put shortly:
(§1)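 Cholesterol synthesis inhibition measured in rat hepatocytes and rat myocyte cell line, giving IC50 for each. Mean ± SEM of n ≥ 2 independent determinations.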

In another data set the test system is Hepatocyte. The data set can be described thus: Inhibition of cholesterol synthesis in rat hepatocytes assessed as reduction of [14C]-cholesterol level using [14C]-acetic acid preincubated for 4 hrs before addition of [14C]-acetic acid by liquid scintillation counting. Format: functional, cell-based. The gist of the method:
as §1

Data set [6] concerns the target T1, 3-hydroxy-3-methylglutaryl-coenzyme A reductase (Rattus norvegicus, UniProt P51639).
T1 sequence (P51639 whole entry): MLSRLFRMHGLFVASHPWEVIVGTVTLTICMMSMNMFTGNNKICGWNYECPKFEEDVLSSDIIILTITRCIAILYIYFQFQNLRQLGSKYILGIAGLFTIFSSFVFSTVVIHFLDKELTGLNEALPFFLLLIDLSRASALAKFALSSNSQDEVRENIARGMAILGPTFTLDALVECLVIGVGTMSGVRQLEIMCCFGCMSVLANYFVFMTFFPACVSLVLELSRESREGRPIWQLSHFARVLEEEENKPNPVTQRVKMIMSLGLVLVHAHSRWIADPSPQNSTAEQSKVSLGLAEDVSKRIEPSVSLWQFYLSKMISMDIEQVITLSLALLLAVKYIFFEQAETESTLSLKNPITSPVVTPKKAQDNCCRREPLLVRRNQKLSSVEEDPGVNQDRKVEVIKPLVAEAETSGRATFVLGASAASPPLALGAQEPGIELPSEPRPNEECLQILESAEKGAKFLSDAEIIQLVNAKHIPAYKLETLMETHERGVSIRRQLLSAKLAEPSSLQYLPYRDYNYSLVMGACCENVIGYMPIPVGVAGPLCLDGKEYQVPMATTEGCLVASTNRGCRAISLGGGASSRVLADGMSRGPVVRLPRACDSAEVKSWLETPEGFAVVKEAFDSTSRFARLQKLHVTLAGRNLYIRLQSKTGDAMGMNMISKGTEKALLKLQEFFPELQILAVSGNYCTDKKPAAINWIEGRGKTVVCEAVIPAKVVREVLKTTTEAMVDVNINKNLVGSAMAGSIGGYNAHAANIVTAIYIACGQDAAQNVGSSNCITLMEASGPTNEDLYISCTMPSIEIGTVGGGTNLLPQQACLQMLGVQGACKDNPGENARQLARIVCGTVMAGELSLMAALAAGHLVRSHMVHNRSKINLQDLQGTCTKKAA
The data set can be described thus: Inhibition of HMG-CoA reductase in Sprague-Dawley rat liver microsomes using [14C]HMG-CoA as substrate preincubated for 0.5 hrs before substrate addition measured after 0.75 hrs by beta scintillation counting. Also on record: species or system Microsome. The gist of the method: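 Enzyme inhibition was measured in an HMG-CoA reductase preparation from rat microsomes. IC50 is reported as mean ± SEM of n ≥ 2 independent determinations.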

Where only a bound is given, the exact number is not on record here.

Turning to `CC(C)c1c(C(=O)NCc2ccccc2)nc(-c2ccc(F)cc2)n1CC[C@@H](O)C[C@@H](O)CC(=O)[O-].[Na+]`, the “Ratio IC50” value in the data set on L6 [1] is recorded as 10100. The figures for the inhibition in vivo at 10 mg/kg with Syrian golden hamster [2] and in the data set on Syrian golden hamster [4] were -7% and -53%, respectively. This molecule also came in with a logD in data set [3] of 0.64.

Regarding `Cc1ccc(CNC(=O)c2nc(-c3ccc(F)cc3)n(CC[C@@H](O)C[C@@H](O)CC(=O)[O-])c2C2CC2)cc1.[Na+]`, the “Ratio IC50” value in the data set with L6 [1] is 1780. The IC50 turned out to be 178 nM in the data set with L6 [5], 0.1 nM with Hepatocyte and 1.7 nM in data set [6]. The inhibition in vivo at 10 mg/kg in the data set on Syrian golden hamster [2] is -36%; with Syrian golden hamster [4] it was -79%. In data set [3], the log distribution coefficient (logD) amounted to 0.45.

In the case of `O=C([O-])C[C@H](O)C[C@H](O)CCn1c(-c2ccc(F)cc2)nc(C(=O)NCc2ccc(F)c(F)c2)c1C1CC1.[Na+]`, the “Ratio IC50” value with L6 [1] is 5560. The IC50 worked out at 2780 nM in the data set on L6 [5], 0.5 nM in the data set with Hepatocyte and 1.2 nM in data set [6]. Moreover, the inhibition in vivo at 10 mg/kg in the data set on Syrian golden hamster [2] is -8%.

As for `CN(C)S(=O)(=O)c1ccc(CNC(=O)c2nc(-c3ccc(F)cc3)n(CC[C@@H](O)C[C@@H](O)CC(=O)[O-])c2C2CC2)cc1.[Na+]`, the Ratio IC50 in the data set on L6 [1] is more than 200000. Further, the IC50 is more than 100000 nM with L6 [5], 0.5 nM in the data set with Hepatocyte and 4.9 nM in data set [6]. Besides, the inhibition in vivo at 10 mg/kg with Syrian golden hamster [2] was determined as 0%. Moreover, the logD in data set [3] was -0.46.

Regarding `NC(=O)c1ccc(CNC(=O)c2nc(-c3ccc(F)cc3)n(CC[C@@H](O)C[C@@H](O)CC(=O)[O-])c2C2CC2)cc1.[Na+]`, the Ratio IC50 with L6 [1] is more than 250000. Moreover, the half-inhibitory concentration (IC50) in the data set with L6 [5] was more than 100000 nM; in the data set with Hepatocyte, 0.4 nM; in data set [6], 7.2 nM. Further, the inhibition in vivo at 10 mg/kg in the data set with Syrian golden hamster [2] was determined as 0%. This molecule returned a logD in data set [3] of -1.1.

The molecule `CCc1c(C(=O)NCc2ccccc2)nc(-c2ccc(F)cc2)n1CC[C@@H](O)C[C@@H](O)CC(=O)O` had an IC50 in data set [6] of 123 nM.

On to `O=C([O-])C[C@H](O)C[C@H](O)CCn1c(-c2ccc(F)cc2)nc(C(=O)NCc2ccc(F)cc2)c1C1CC1.[Na+]`, for which the “Ratio IC50” value in the data set with L6 [1] is 2310. Moreover, the IC50 was 1620 nM in the data set on L6 [5], 0.7 nM in the data set on Hepatocyte and 3.4 nM in data set [6]. For the same molecule, the inhibition in vivo at 10 mg/kg with Syrian golden hamster [2] is 0%. In data set [3], this molecule registered a logD of 0.17.

In the case of `O=C([O-])C[C@H](O)C[C@H](O)CCn1c(-c2ccc(F)cc2)nc(C(=O)NCc2ccc(F)cc2F)c1C1CC1.[Na+]`, in the data set on L6 [1], the “Ratio IC50” value came to 24350. Moreover, the IC50 in the data set with L6 [5] came to 4870 nM; in the data set with Hepatocyte, 0.2 nM; in data set [6], 1.2 nM. Moreover, the inhibition in vivo at 10 mg/kg in the data set with Syrian golden hamster [4] is -46%.

As to `COc1ccccc1CNC(=O)c1nc(-c2ccc(F)cc2)n(CC[C@@H](O)C[C@@H](O)CC(=O)[O-])c1C1CC1.[Na+]`, the “Ratio IC50” value in the data set on L6 [1] was determined as 107000. The IC50 in the data set with L6 [5] was 10700 nM; in the data set on Hepatocyte it was 0.1 nM; in data set [6] it was 7 nM. The molecule further came in with a logD in data set [3] of 0.16.

In the case of `O=C([O-])C[C@H](O)C[C@H](O)CCn1c(-c2ccc(F)cc2)nc(C(=O)NCc2ccccc2)c1C1CC1.[Na+]`, the “Ratio IC50” value in the data set on L6 [1] was found to be 3160. Also, the IC50 was 632 nM with L6 [5], 0.2 nM in the data set on Hepatocyte and 1.4 nM in data set [6]. The molecule further returned a logD in data set [3] of 0.03. Besides, the inhibition in vivo at 10 mg/kg in the data set on Syrian golden hamster [4] was -58%.

Take `Cc1cccc(CNC(=O)c2nc(-c3ccc(F)cc3)n(CC[C@@H](O)C[C@@H](O)CC(=O)[O-])c2C2CC2)c1.[Na+]`: in the data set on L6 [1], the “Ratio IC50” value is listed as 1770. Further, the IC50 turned out to be 532 nM with L6 [5], 0.3 nM in the data set on Hepatocyte and 7.2 nM in data set [6]. Further, the inhibition in vivo at 10 mg/kg in the data set with Syrian golden hamster [2] was -50%; in the data set on Syrian golden hamster [4] it was -54%. In data set [3], the logD stood at 0.47.

`CCCc1c(C(=O)NCc2ccccc2)nc(-c2ccc(F)cc2)n1CC[C@@H](O)C[C@@H](O)CC(=O)O` yielded an IC50 in data set [6] of 26 nM.

With `Cc1ccc(CNC(=O)c2nc(-c3ccc(F)cc3)n(CC[C@@H](O)C[C@@H](O)CC(=O)[O-])c2C2CC2)cc1F.[Na+]`, the “Ratio IC50” value in the data set with L6 [1] came to 2240. The IC50 was found to be 224 nM in the data set on L6 [5], 0.1 nM in the data set on Hepatocyte and 4.1 nM in data set [6]. In data set [3], the logD is 0.69.

Consider `Cc1ccccc1CNC(=O)c1nc(-c2ccc(F)cc2)n(CC[C@@H](O)C[C@@H](O)CC(=O)[O-])c1C1CC1.[Na+]`, for which, in the data set on L6 [1], the “Ratio IC50” value is 48500. The IC50 in the data set with L6 [5] was determined as 4850 nM; with Hepatocyte, 0.1 nM; in data set [6], 4.9 nM. In the data set on Syrian golden hamster [2], the inhibition in vivo at 10 mg/kg amounted to 0%. In addition, the logD in data set [3] amounted to 0.44.

On to `O=C(O)C[C@H](O)C[C@H](O)CCn1c(-c2ccc(F)cc2)nc(C(=O)NCc2ccccc2F)c1C1CC1`, for which the IC50 with L6 [5] is 27200 nM; in data set [6] it was 1.5 nM. Moreover, in the data set on Syrian golden hamster [2], the inhibition in vivo at 10 mg/kg was -4%. Moreover, the logD in data set [3] is 0.08.

Turning to `COc1ccc(CNC(=O)c2nc(-c3ccc(F)cc3)n(CC[C@@H](O)C[C@@H](O)CC(=O)[O-])c2C2CC2)cc1F.[Na+]`, the “Ratio IC50” value with L6 [1] came to 4450. Moreover, the IC50 stood at 890 nM in the data set with L6 [5], 0.2 nM in the data set on Hepatocyte and 3.7 nM in data set [6]. Also, the inhibition in vivo at 10 mg/kg is 0% in the data set with Syrian golden hamster [2] and -36% with Syrian golden hamster [4].

In the case of `COc1ccc(CNC(=O)c2nc(-c3ccc(F)cc3)n(CC[C@@H](O)C[C@@H](O)CC(=O)[O-])c2C2CC2)cc1.[Na+]`, in the data set with L6 [1], the “Ratio IC50” value turned out to be 32000. Also, the IC50 is 6400 nM in the data set with L6 [5], 0.2 nM with Hepatocyte and 1.2 nM in data set [6]. For the same molecule, the logD in data set [3] was 0.02. Also, the inhibition in vivo at 10 mg/kg in the data set on Syrian golden hamster [4] is -60%.

On to `COc1cccc(CNC(=O)c2nc(-c3ccc(F)cc3)n(CC[C@@H](O)C[C@@H](O)CC(=O)[O-])c2C2CC2)c1.[Na+]`, for which the “Ratio IC50” value in the data set on L6 [1] is on record as 2960. Besides, the IC50 in the data set on L6 [5] worked out at 538 nM; in the data set with Hepatocyte, 0.2 nM; in data set [6], 1.2 nM. For the same molecule, the figures for the inhibition in vivo at 10 mg/kg in the data set on Syrian golden hamster [2] and with Syrian golden hamster [4] were -42% and -53%, respectively. In addition, the logD in data set [3] amounted to 0.11.

`Cc1c(C(=O)NCc2ccccc2)nc(-c2ccc(F)cc2)n1CC[C@@H](O)C[C@@H](O)CC(=O)O` gave an IC50 in data set [6] of 94 nM.
